CaV13 FRET inh: Primary screen for inhibitors of IQ motif and Ca2+-dependent inactivation inhibitor domain binding in CACNA1D, Förster resonance energy transfer in living cells, … | HEK cells, CFP/YFP FRET ICDI-IQ, plate reader, 10 min; percent FRET-ratio fall versus neutral wells | inhibition, % at 12.3 µM | 340,000 tested, 0.098% active | AID 743397;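 active = mean replicate inhibition of at least 30% and at least 1% of replicates passing that level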;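 also: 0% = median of the neutral control wells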
PvdQ acylase: P. aeruginosa PvdQ acylase inhibition; purified PvdQ acylase, fluorescence plate reader; AID 488965; 340,000 tested, 0.063% active; inhibition, % at 10 µM; in the data active = inhibition above about 30%, passing the limit was not always enough;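 also: 0% = vehicle neutral wells and 100% = reference inhibitor wells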
PfHsp90 yeast 2: growth inhibition of yeast expressing Plasmodium Hsp90; 310,000 tested, 0.32% active; inhibition, % at 9.4 µM; AID 504621; S. cerevisiae expressing PfHsp90, BacTiter-Glo ATP, 48 h; yeast lacking PDR1 and PDR3 efflux regulators;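 active = every replicate shows inhibition above about 80%, whatever the replicate mean, limit read from the data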;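 also: 0% = DMSO neutral controls and 100% = 20 µM radicicol positive controls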
T cruzi inh: T. cruzi replication inhibition; inhibition, % (concentration not given with the values); 300,000 tested, 1.4% active; AID 1885; T. cruzi beta-gal in NIH3T3, luminescence, 90 h;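 active = mean inhibition across valid replicates above about 55%, limit read from the data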;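 also: signal also drops with host cell toxicity which is not excluded here; 0% = plate median of DMSO wells and 100% = zero luminescence signal; higher percent means less beta-gal luminescence so fewer parasites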
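System: NIH/3T3 fibroblasts plus reporter T. cruzi. Medium: DMEM plus 2% FBS. Probe or stimulus: 5000 reporter trypomastigotes per well. Compound: single 50 nL compound addition per well in DMSO. Incubation: co-culture of at least 90 h after 3 h attachment. Detection: GalScreen β-gal luminescence, detergent lysis, 60 min. Evaluation: parasite load inhibition, %.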
Glyco luc inh: N-linked glycosylation inhibition. D54 ERlucT glycosylation luciferase reporter, 24 h; percent of 100 nM tunicamycin response. reporter increase, % at 12.5 µM. 360,000 tested, 0.23% active. AID 588692;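 active = mean luciferase reporter signal, scaled so untreated is 0 and the glycosylation-blocking control 100, at or above a set limit in every replicate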;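 also: luciferase carries N-glycosylation sites so blocking glycosylation raises the light; 0% = median of neutral control wells and 100% = median of 100 nM tunicamycin wells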
HSF-1 act: increases HSF-1 driven luciferase reporter signal; NIH3T3-HGL HSF-1 luciferase reporter, MG132, 8 h; 100% = twice DMSO control signal; activation, % at 9 µM; 300,000 tested, 1.7% active; AID 504408;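 active = mean replicate activation of at least 50% with a set share of replicates each reaching 50%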;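 also: 0% = median of the neutral control wells and 100% = twice that signal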
Active calls of the source: *. Rows were chosen to be rich in hits. Some 3% of all compounds tested hit in one or more screens of this group.

For O=C(Nc1ccccc1)c1sc(Cl)nc1-c1ccccc1 the results were CaV13 FRET inh -3, PvdQ acylase 1, PfHsp90 yeast 2 -51, T cruzi inh -3, Glyco luc inh 0 and HSF-1 act 13.
`CC(C)c1cccc(-c2ccc3c(c2)S(=O)(=O)c2cccc(C(=O)NCc4ccccc4)c2C3=O)c1` gave CaV13 FRET inh -10, PvdQ acylase 4, PfHsp90 yeast 2 6 and Glyco luc inh 92*.
`COc1cccc(/C=C/C(=O)c2ccc(NC3=NCCCS3)cc2)c1` gave CaV13 FRET inh 6, PvdQ acylase 4, PfHsp90 yeast 2 5, T cruzi inh 45, Glyco luc inh 10 and HSF-1 act 12.
OCCN=Cc1c(O)[nH]c2ccccc12 was read as CaV13 FRET inh -5, PvdQ acylase -12, PfHsp90 yeast 2 4, T cruzi inh -8, Glyco luc inh 1 and HSF-1 act 1.
Screening Clc1cccc(OCCN2CCNCC2)c1 returned CaV13 FRET inh -4, PvdQ acylase -13, PfHsp90 yeast 2 10, T cruzi inh 58*, Glyco luc inh 1 and HSF-1 act 22.
For O=C(c1ccccc1)N(CCCl)C(=O)N(CCCl)C(=O)c1ccccc1 the results were CaV13 FRET inh -4 and Glyco luc inh 1.
O=C(OCC(=O)N1CCN(C(=O)c2ccco2)CC1)c1cc(-c2ccccc2)nc2ccccc12 was read as PvdQ acylase -14, PfHsp90 yeast 2 101*, T cruzi inh -9, Glyco luc inh -3 and HSF-1 act 13.
Screening Cc1cc(NC(=O)CSc2nc3sc(C)c(C)c3c(=O)n2C2CCCC2)no1 returned CaV13 FRET inh -8, PvdQ acylase -7, PfHsp90 yeast 2 6, T cruzi inh 18, Glyco luc inh 27* and HSF-1 act -4.
O=S(=O)(c1cccc2cccnc12)N1CCCCC1 was read as CaV13 FRET inh -5, PvdQ acylase -4, T cruzi inh -12, Glyco luc inh 0 and HSF-1 act -12.
For O=C(Nc1ccc(Cl)cc1)OCc1ccccn1 the results were CaV13 FRET inh -5, PvdQ acylase 5, T cruzi inh -30, Glyco luc inh 1 and HSF-1 act 57*.
COc1ccc(NC(=O)c2ccc([N+](=O)[O-])cc2[N+](=O)[O-])c(OC)c1 was read as CaV13 FRET inh -4, PvdQ acylase -14, PfHsp90 yeast 2 -4, T cruzi inh 61*, Glyco luc inh 4 and HSF-1 act 6.
Screening Cc1ccc(OCCn2cnc3cc([N+](=O)[O-])ccc3c2=O)cc1 returned PvdQ acylase -15, PfHsp90 yeast 2 39, T cruzi inh 72*, Glyco luc inh 3 and HSF-1 act 20.
`CC1CC(C)CN(C(=O)c2ccc(-c3ccc([N+](=O)[O-])cc3)o2)C1` (stereo not given) gave CaV13 FRET inh -6, PvdQ acylase 9, PfHsp90 yeast 2 9, T cruzi inh 21, Glyco luc inh 6 and HSF-1 act 3.
Screening C[C@@H]1CN([C@@H](C)CO)C(=O)CCCn2cc(nn2)CO[C@H]1CN(C)C(=O)Nc1ccc2c(c1)OCCO2 returned CaV13 FRET inh -10.
Cc1ccc(S(=O)(=O)N(C)c2ccc3c(c2)C(=O)c2ccccc2-3)cc1 was read as CaV13 FRET inh -12 and Glyco luc inh -3.
Screening CC(C)(C)c1ccccc1OCC(=O)Nc1ccccc1C(=O)NCc1cccnc1 returned CaV13 FRET inh -4, PvdQ acylase -4, PfHsp90 yeast 2 -5, T cruzi inh 62*, Glyco luc inh -5 and HSF-1 act 24.
Screening O=C(CN1C2=NCCCN2c2ccccc21)c1cccc(Br)c1 returned CaV13 FRET inh -4, PvdQ acylase -8, PfHsp90 yeast 2 5, T cruzi inh 14, Glyco luc inh 4 and HSF-1 act 2.
CCN(CC)CCNC(=O)c1ccc(NCN2C(=O)NC(c3ccccc3)(c3ccccc3)C2=O)cc1 was read as CaV13 FRET inh -9.
For O=C(O)c1ccccc1C=NN1CCCCCC1 the results were CaV13 FRET inh -4, PvdQ acylase -10 and Glyco luc inh -1.
For CCc1nnc(NC(=O)/C=C/c2ccco2)s1 the results were CaV13 FRET inh 13, PvdQ acylase 2, PfHsp90 yeast 2 -59, T cruzi inh 1, Glyco luc inh 15 and HSF-1 act 32.

High-throughput results as filed in PubChem BioAssay.
